From ChEMBL document CHEMBL4043195, “Development of water-soluble 3,5-dinitrophenyl tetrazole and oxadiazole antitubercular agents” (Bioorg Med Chem, 2017)
In brackets after ≈: the same amount, converted by molar mass.

Key:
Mycobacterium kansasii [1] = assay: Antimycobacterial activity against Mycobacterium kansasii 6509/96 incubated for 14 days by micromethod; format: functional; settings: for MIC99: Mycobacterium kansasii, 6509/96, 336 h
Method in brief: (§1)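 M. kansasii MIC by micromethod in Sula's semisynthetic medium. Inoculum was a 1.0 McFarland suspension diluted 10^-4, 0.1 mL per well. Compounds were dissolved in DMSO and tested at 32 to 0.03 µM in twofold steps. […] INH and RIF were reference drugs.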

Mycobacterium kansasii [2] = assay: Antimycobacterial activity against Mycobacterium kansasii CNCTC My 235/80 incubated for 14 days by micromethod; format: functional; settings: for MIC99: Mycobacterium kansasii, CNCTC My 235/80, 336 h; method in brief: as §1
[3] = system: Mycobacterium tuberculosis; assay: Antimycobacterial activity against Mycobacterium tuberculosis H37Rv CNCTC My 331/88 incubated for 14 days by micromethod; format: functional; settings: for MIC99: Mycobacterium tuberculosis, H37Rv CNCTC My 331/88, 336 h
Method in brief: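 Strain H37Rv was tested in Sula's semisynthetic medium by micromethod. The basic suspension was set to 1.0 McFarland and diluted 10^-3, with 0.1 mL added per well. Compounds were added from DMSO at 32 to 0.03 µM. […] INH and RIF were used as standards.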

Mycobacterium avium = assay: Antimycobacterial activity against Mycobacterium avium CNCTC My 330/88 incubated for 14 days by micromethod; format: functional; settings: for MIC99: Mycobacterium avium, CNCTC My 330/88, 336 h
Method in brief: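 Micromethod MIC assay in Sula's semisynthetic medium. The inoculum was a 1.0 McFarland suspension diluted 10^-5, with 0.1 mL added per well. Compounds were dissolved in DMSO and tested at 1000 to 1 µM in two-fold steps. Plates were incubated at 37 °C for 14 days. […] INH and RIF were the reference drugs.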

[4] = system: Mycobacterium tuberculosis; assay: Antimycobacterial activity MDR/XDR against Mycobacterium tuberculosis isolate 8666/2010 incubated for 14 days by micromethod; format: functional; settings: for MIC99: isolate 8666/2010, 336 h
[5] = system: Mycobacterium tuberculosis; assay: Antimycobacterial activity MDR/XDR against Mycobacterium tuberculosis isolate 7357/1998 incubated for 14 days by micromethod; format: functional; settings: for MIC99: isolate 7357/1998, 336 h
[6] = system: Mycobacterium tuberculosis; assay: Antimycobacterial activity MDR/XDR against Mycobacterium tuberculosis isolate Praha 4 incubated for 14 days by micromethod; settings: isolate Praha 4, 336 h
[7] = system: Mycobacterium tuberculosis; assay: Antimycobacterial activity MDR/XDR against Mycobacterium tuberculosis isolate 9449/2007 incubated for 14 days by micromethod; format: functional; settings: for MIC99: isolate 9449/2007, 336 h
[8] = system: Mycobacterium tuberculosis; assay: Antimycobacterial activity MDR/XDR against Mycobacterium tuberculosis isolate Praha 131 incubated for 14 days by micromethod; format: functional; settings: for MIC99: isolate Praha 131, 336 h
[9] = system: Mycobacterium tuberculosis; assay: microbe, parasite or virus in culture; settings: isolate 234/2005, 336 h
[10] = system: Mycobacterium tuberculosis; assay: Antimycobacterial activity MDR/XDR against Mycobacterium tuberculosis isolate Praha 1 incubated for 14 days by micromethod; format: functional; settings: for MIC99: isolate Praha 1, 336 h
[11] = Solubility in pH 7.4 PBS buffer by HPLC method; format: physicochemical
Method in brief: (§2)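 Salt (15 mg) was shaken 2 h at room temperature in 1 mL 0.05 M citrate pH 3, 1 mL 0.1 M acetate pH 5, or 5 mL PBS pH 7.4. Suspensions were decanted and filtered (0.22 µm PTFE). Citrate and acetate solutions were diluted 500-fold in water/acetonitrile 1:1. Analysis by HPLC with diode-array detection on a C18 column at 30 °C. At least 4 repeats.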

COS-1 = assay: Cytotoxicity against African green monkey COS1 cells assessed as reduction in cell viability incubated for 48 hrs by CellTiter 96 aqueous one solution cell proliferation assay; format: cell-based; settings: Chlorocebus aethiops, COS-1, 48 h
Method in brief: (§3)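 Caco-2, HepG2, A431 and COS-1 cells were exposed 48 h to compound or DMSO vehicle (0.1%) in Opti-MEM reduced-serum medium. MTS reagent was added for 4 h and formazan absorbance read at 490 nm. A 10% SDS toxic control was added 45 min before MTS. Vehicle and SDS were set to 100% and 0% viability; values given as relative viability at 30 µM. Triplicates, repeated at least three times.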

A-431 = assay: Cytotoxicity against human A431 cells assessed as reduction in cell viability incubated for 48 hrs by CellTiter 96 aqueous one solution cell proliferation assay; format: cell-based; settings: A-431, 48 h; method in brief: as §3
[12] = Cytotoxicity against African green monkey COS1 cells assessed as cell viability at 30 uM incubated for 48 hrs by CellTiter 96 aqueous one solution cell proliferation assay; format: cell-based; settings: chlorocebus aethiops, COS-1 cells; read-out: Activity; method in brief: as §3
Caco-2 = assay: Cytotoxicity against human Caco2 cells assessed as reduction in cell viability incubated for 48 hrs by CellTiter 96 aqueous one solution cell proliferation assay; format: cell-based; settings: Caco-2, 48 h; method in brief: as §3
[13] = Solubility in pH 5 acetate buffer by HPLC method; format: physicochemical; method in brief: as §2
[14] = Solubility in pure water at room temperature by HPLC method; format: physicochemical
[15] = Cytotoxicity against human Caco2 cells assessed as cell viability at 30 uM incubated for 48 hrs by CellTiter 96 aqueous one solution cell proliferation assay; format: cell-based; settings: Caco-2 cells, read-out: Activity; method in brief: as §3
[16] = Solubility in pH 3.0 citrate buffer by HPLC method; format: physicochemical; method in brief: as §2
[17] = Cytotoxicity against human HepG2 cells assessed as cell viability at 30 uM incubated for 48 hrs by CellTiter 96 aqueous one solution cell proliferation assay; format: cell-based; settings: read-out: Activity; method in brief: as §3
HepG2 = assay: Cytotoxicity against human HepG2 cells assessed as reduction in cell viability incubated for 48 hrs by CellTiter 96 aqueous one solution cell proliferation assay; format: cell-based; settings: HepG2, 48 h; method in brief: as §3
[18] = Cytotoxicity against human A431 cells assessed as cell viability at 30 uM incubated for 48 hrs by CellTiter 96 aqueous one solution cell proliferation assay; format: cell-based, A-431; settings: read-out: Activity; method in brief: as §3

| Compound | MIC99 (Mycobacterium kansasii [1]) [µM] | MIC99 (Mycobacterium kansasii [2]) [µM] | MIC99 [3] [µM] | MIC99 (Mycobacterium avium) [µM] | also measured |
| --- | --- | --- | --- | --- | --- |
| O=[N+]([O-])c1cc(CSc2nnc(CCCN3CCOCC3)o2)cc([N+](=O)[O-])c1 | 8 (≈ 3.28 µg/mL) | 8 (≈ 3.28 µg/mL) | 8 (≈ 3.28 µg/mL) | 500 (≈ 205 µg/mL) |  |
| CN1CCN(CCCc2nnc(SCc3cc([N+](=O)[O-])cc([N+](=O)[O-])c3)o2)CC1 | > 32 | > 32 | > 32 | 1000 (≈ 422 µg/mL) |  |
| CN[C@@H]1[C@H](O[C@H]2[C@H](O[C@H]3[C@H](O)[C@@H](O)[C@H](N=C(N)N)[C@@H](O)[C@@H]3N=C(N)N)O[C@@H](C)[C@]2(O)C=O)O[C@@H](CO)[C@H](O)[C@H]1O [STREPTOMYCIN] |  |  |  |  | MIC99 [4]: > 32 µM; MIC99 [5]: > 32 µM; MIC99 [6]: > 32 µM; MIC99 [7]: > 32 µM; MIC99 [8]: > 32 µM |
| O=[N+]([O-])c1cc(CSc2nnc(CCCN3CCCCC3)o2)cc([N+](=O)[O-])c1 | 16 (≈ 6.52 µg/mL) | 16 (≈ 6.52 µg/mL) | 16 (≈ 6.52 µg/mL) | 250 (≈ 102 µg/mL) |  |
| O=[N+]([O-])c1cc(CSc2nnc(CCCN3CCN(Cc4ccccc4)CC3)o2)cc([N+](=O)[O-])c1 | 2 (≈ 0.997 µg/mL) | 2 (≈ 0.997 µg/mL) | 2 (≈ 0.997 µg/mL) | 32 (≈ 16 µg/mL) |  |
| NCC[C@H](O)C(=O)N[C@@H]1C[C@H](N)[C@@H](O[C@H]2O[C@H](CN)[C@@H](O)[C@H](O)[C@H]2O)[C@H](O)[C@H]1O[C@H]1O[C@H](CO)[C@@H](O)[C@H](N)[C@H]1O [AMIKACIN] |  |  |  |  | MIC99 [8]: > 32 µM |
| NNC(=O)c1ccncc1 [ISONIAZID] | 4 (≈ 0.549 µg/mL) | > 250 |  | > 250 |  |
| O=[N+]([O-])c1cc(CSc2nnc(CCCCCN3CCN(Cc4ccccc4)CC3)o2)cc([N+](=O)[O-])c1 | 2 (≈ 1.05 µg/mL) |  |  |  | MIC>99 (Mycobacterium kansasii [2]): 2 µM (≈ 1.05 µg/mL); MIC>99 [3]: 1 µM (≈ 0.527 µg/mL); MIC>99 (Mycobacterium avium): 16 µM (≈ 8.43 µg/mL) |
| O=[N+]([O-])c1cc(CSc2nnc(CCCCCN3CCOCC3)o2)cc([N+](=O)[O-])c1 | 8 (≈ 3.5 µg/mL) | 8 (≈ 3.5 µg/mL) | 8 (≈ 3.5 µg/mL) | 125 (≈ 54.7 µg/mL) |  |
| CO[C@H]1/C=C/O[C@@]2(C)Oc3c(C)c(O)c4c(O)c(c(/C=N/N5CCN(C)CC5)c(O)c4c3C2=O)NC(=O)/C(C)=C\C=C\[C@H](C)[C@H](O)[C@@H](C)[C@@H](O)[C@@H](C)[C@H](OC(C)=O)[C@@H]1C [RIFAMPIN] | 0.125 (≈ 0.103 µg/mL) | 0.25 (≈ 0.206 µg/mL) | 0.25 (≈ 0.206 µg/mL) | 32 (≈ 26.3 µg/mL) | MIC99 [9]: > 8 µM; MIC99 [4]: > 8 µM; MIC99 [5]: > 8 µM; MIC99 [6]: > 8 µM; MIC99 [7]: > 8 µM; MIC99 [8]: > 8 µM; MIC99 [10]: > 8 µM |
| CC1COc2c(N3CCN(C)CC3)c(F)cc3c(=O)c(C(=O)O)cn1c23 (stereo not drawn) [OFLOXACIN] |  |  |  |  | MIC99 [6]: > 16 µM |
| O=[N+]([O-])c1cc(-c2nnc(SCCCN3CCOCC3)o2)cc([N+](=O)[O-])c1 | 16 (≈ 6.33 µg/mL) | 8 (≈ 3.16 µg/mL) | 8 (≈ 3.16 µg/mL) | 125 (≈ 49.4 µg/mL) |  |
| O=[N+]([O-])c1cc(-c2nnn(CCCN3CCN(Cc4ccccc4)CC3)n2)cc([N+](=O)[O-])c1 | 1 (≈ 0.452 µg/mL) | 2 (≈ 0.905 µg/mL) | 1 (≈ 0.452 µg/mL) | 8 (≈ 3.62 µg/mL) |  |
| CN1CCN(CCCSc2nnc(-c3cc([N+](=O)[O-])cc([N+](=O)[O-])c3)o2)CC1 | > 32 | 16 (≈ 6.54 µg/mL) | > 32 | 125 (≈ 51.1 µg/mL) |  |
| CN1CCN(CCCn2nnc(-c3cc([N+](=O)[O-])cc([N+](=O)[O-])c3)n2)CC1 | > 32 | 32 (≈ 12 µg/mL) | > 32 | 250 (≈ 94.1 µg/mL) |  |
| Cl.Cl.O=[N+]([O-])c1cc(CSc2nnc(CCCCCN3CCN(Cc4ccccc4)CC3)o2)cc([N+](=O)[O-])c1 |  | 2 | 2 | 32 | solubility [11]: 113 µM; MIC99 [9]: 2 µM; MIC>99 (Mycobacterium kansasii [1]): 2 µM; IC50 (COS-1): > 30 µM; IC50 (A-431): > 30 µM; viability at 48 h, 30 µM [12]: 99%; MIC99 [4]: 2 µM; IC50 (Caco-2): > 30 µM; MIC99 [5]: 2 µM; solubility [13]: 9000 µM; solubility [14]: 17100 µM; viability at 48 h, 30 µM [15]: 105%; solubility [16]: 18000 µM; MIC99 [6]: 2 µM; viability at 48 h, 30 µM [17]: 112%; IC50 (HepG2): > 30 µM; MIC99 [7]: 2 µM; MIC99 [8]: 2 µM; MIC99 [10]: 2 µM; viability at 48 h, 30 µM [18]: 86% |
| O=[N+]([O-])c1cc(-c2nnn(CCCN3CCOCC3)n2)cc([N+](=O)[O-])c1 | 16 (≈ 5.81 µg/mL) | 16 (≈ 5.81 µg/mL) | 16 (≈ 5.81 µg/mL) | 500 (≈ 182 µg/mL) |  |
| O=[N+]([O-])c1cc(-c2nnn(CCCN3CCCCC3)n2)cc([N+](=O)[O-])c1 | 16 (≈ 5.78 µg/mL) | 16 (≈ 5.78 µg/mL) | 4 (≈ 1.45 µg/mL) | 62.5 (≈ 22.6 µg/mL) |  |
| O=[N+]([O-])c1cc(-c2nnc(SCCCN3CCCCC3)o2)cc([N+](=O)[O-])c1 | 16 (≈ 6.29 µg/mL) | 32 (≈ 12.6 µg/mL) | 8 (≈ 3.15 µg/mL) | 62.5 (≈ 24.6 µg/mL) |  |
| GENTAMICIN |  |  |  |  | MIC>99 [4]: 2 µM; MIC>99 [5]: 1 µM; MIC>99 [7]: 1 µM; MIC>99 [8]: > 8 µM; MIC>99 [10]: 1 µM |
| O=[N+]([O-])c1cc(CSc2nnc(CCCCCN3CCCCC3)o2)cc([N+](=O)[O-])c1 | 32 (≈ 13.9 µg/mL) | 16 (≈ 6.97 µg/mL) | 16 (≈ 6.97 µg/mL) | 62.5 (≈ 27.2 µg/mL) |  |
| O=[N+]([O-])c1cc(-c2nnc(SCCCN3CCN(Cc4ccccc4)CC3)o2)cc([N+](=O)[O-])c1 | 0.5 (≈ 0.242 µg/mL) | 1 (≈ 0.485 µg/mL) | 0.125 (≈ 0.0606 µg/mL) | 2 (≈ 0.969 µg/mL) |  |
| CN1CCN(CCCCCc2nnc(SCc3cc([N+](=O)[O-])cc([N+](=O)[O-])c3)o2)CC1 | > 32 | > 32 | 32 (≈ 14.4 µg/mL) | 250 (≈ 113 µg/mL) |  |
